Laboratory results: ChEMBL document CHEMBL1153057, “Chemical constituents of propolis from Myanmar and their preferential cytotoxicity against a human pancreatic cancer cell line” (2009)
Active and inactive are the calls of the source. The rule behind the calls is not given here.

Legend:
PANC-1 [1] = assay: Cytotoxicity against human PANC1 cells in nutrient-deprived condition assessed as 100% cell death after 24 hrs by WST8 assay; assay type: functional
How it was run: (§1)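 PANC-1 cells, 2 × 10⁴ per well, grown 24 h in DMEM at 37 °C under 5% CO2, PBS-washed, then switched to DMEM or nutrient-deprived medium (glucose-, amino acid- and serum-free salts, vitamins, 25 mM HEPES, pH 7.4) holding serial dilutions for 24 h. Viability by WST-8 (10% in DMEM, 3 h, A450), blank-corrected against untreated control, mean of three wells. PC100/PC50 = concentration killing 100%/50% of cells preferentially in NDM.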

PANC-1 [2] = assay: Cytotoxicity against human PANC1 cells in nutrient-deprived condition assessed as 50% cell death after 24 hrs by WST8 assay; assay type: functional; how it was run: as §1
PANC-1 [3] = assay: Cytotoxicity against human PANC1 cells in nutrient-deprived condition assessed as complete preferential cell death at 6.25 uM within 24 hrs of starvation by WST8 assay; assay type: functional
PANC-1 [4] = assay: Cytotoxicity against human PANC1 cells in nutrient-deprived condition assessed as complete preferential cell death at 50 uM within 6 hrs of treatment by WST8 assay; assay type: functional
PANC-1 [5] = assay: Induction of apoptosis in human PANC1 cells in nutrient deprived condition assessed as morphological changes at 6.25 uM within 24 hrs of treatment using phase contrast microscopy by WST8 assay; assay type: functional, cell-based

Row | SMILES | CD100 (PANC-1 [1]) [µM] | PC50 (PANC-1 [2]) [µM] | Activity (PANC-1 [3]) [%] | Activity (PANC-1 [4]) [%] | Activity (PANC-1 [5])
1 | C[C@H](CC/C=C(\CO)C(=O)O)[C@H]1CC[C@@]2(C)[C@@H]3CC[C@H]4C(C)(C)[C@@H](O)CC[C@@]45C[C@@]35CC[C@]12C | >100 | >100 |  |  | 
2 | O=c1[nH]cc(F)c(=O)[nH]1 [FLUOROURACIL] | >100 | >100 |  |  | 
3 | C/C(=C\CC[C@@H](C)[C@H]1CC[C@@]2(C)[C@@H]3CC[C@H]4C(C)(C)[C@H](O)CC[C@@]45C[C@@]35CC[C@]12C)C(=O)O [ISOMANGIFEROLIC ACID] | 25 | 13.7 |  |  | 
4 | CC(C)=CCc1cc([C@@H]2CC(=O)c3c(O)cc(O)c(CC=C(C)C)c3O2)ccc1O [LESPEDEZAFLAVANONE B] | 25 | 19.8 |  |  | 
5 | C[C@H](CC/C=C(\CO)C(=O)O)[C@H]1CC[C@@]2(C)[C@@H]3CC[C@@H]4[C@@]5(CCC(=O)[C@@]4(C)CO)C[C@@]35CC[C@]12C | >100 | >100 |  |  | 
6 | CC(=O)O[C@H]1C(=O)[C@@]2(C)[C@H]([C@H](OC(=O)c3ccccc3)[C@]3(O)C[C@H](OC(=O)[C@H](O)[C@@H](NC(=O)c4ccccc4)c4ccccc4)C(C)=C1C3(C)C)[C@]1(OC(C)=O)CO[C@@H]1C[C@@H]2O [PACLITAXEL] | >100 | >100 |  |  | 
7 | C/C(=C\CC[C@@H](C)[C@H]1CC[C@@]2(C)[C@@H]3CC[C@H]4C(C)(C)C(=O)CC[C@@]45C[C@@]35CC[C@]12C)C(=O)O [MANGIFERONIC ACID] | >100 | >100 |  |  | 
8 | COc1cc(C[C@H]2C(=O)OC[C@@H]2Cc2ccc(OC)c(OC)c2)ccc1O [ARCTIGENIN] | 1 | 0.4 |  |  | 
9 | C/C(=C\CC[C@@H](C)[C@H]1CC[C@@]2(C)[C@@H]3CC[C@@H]4[C@@]5(CCC(=O)[C@@]4(C)CO)C[C@@]35CC[C@]12C)C(=O)O | >100 | >100 |  |  | 
10 | C/C(=C\CC(O)[C@@H](C)[C@H]1CC[C@@]2(C)[C@@H]3CC[C@H]4C(C)(C)[C@H](O)CC[C@@]45C[C@@]35CC[C@]12C)C(=O)O (stereo partly specified) | 25 | 13.4 |  |  | 
11 | C[C@H](CC/C=C(\CO)C(=O)O)[C@H]1CC[C@@]2(C)[C@@H]3CC[C@H]4C(C)(C)[C@H](O)CC[C@@]45C[C@@]35CC[C@]12C | 25 | 15.5 |  |  | 
12 | CC(C)=CCc1c(O)cc(O)c2c1O[C@H](c1ccc(O)cc1)CC2=O [SOPHORAFLAVANONE B] | 50 | 39.4 |  |  | 
13 | C/C(=C/C=C/[C@@H](C)[C@H]1CC[C@@]2(C)[C@@H]3CC[C@H]4C(C)(C)C(=O)CC[C@@]45C[C@@]35CC[C@]12C)C(=O)O | 6.3 | 4.3 | 100 | 100 | Active
14 | C/C(=C\C(O)C[C@@H](C)[C@H]1CC[C@@]2(C)[C@@H]3CC[C@H]4C(C)(C)C(=O)CC[C@@]45C[C@@]35CC[C@]12C)C(=O)O (stereo partly specified) | 50 | 28 |  |  | 
15 | C/C(C=O)=C\CC[C@@H](C)[C@H]1CC[C@@]2(C)[C@@H]3CC[C@H]4C(C)(C)[C@@H](O)CC[C@@]45C[C@@]35CC[C@]12C | >100 | >100 |  |  | 
16 | C/C(=C\C(O)C[C@@H](C)[C@H]1CC[C@@]2(C)[C@@H]3CC[C@H]4C(C)(C)[C@@H](O)CC[C@@]45C[C@@]35CC[C@]12C)C(=O)O (stereo partly specified) | >100 | >100 |  |  | 
17 | C[C@H](CC/C=C(\CO)C(=O)O)[C@H]1CC[C@@]2(C)[C@@H]3CC[C@H]4C(C)(C)C(=O)CC[C@@]45C[C@@]35CC[C@]12C | 50 | 38.5 |  |  | 
18 | C/C(=C\CC[C@@H](C)[C@H]1CC[C@@]2(C)[C@@H]3CC[C@H]4C(C)(C)[C@@H](O)CC[C@@]45C[C@@]35CC[C@]12C)C(=O)O [MANGIFEROLIC ACID] | >100 | >100 |  |  | 
19 | COc1ccc([C@@H]2CC(=O)c3c(O)cc(O)c(CC=C(C)C)c3O2)cc1CC=C(C)C | 12.5 | 7.9 |  |  | 
